Experimental data as given in ChEMBL document CHEMBL4699426, “A practical synthesis of amino limonin/deoxylimonin derivatives as effective mitigators against inflammation and nociception” (2020).

What was measured:
Assay type in all cases: functional
Mus musculus [1] = assay: Antiinflammatory activity in mouse model of xylene-induced ear swelling assessed as inhibition of swelling by measuring weight of the ear at 100 mg/kg, ig pretreated for 90 mins followed by xylene challenge and measured after 30 mins relative to control; conditions: po, 2 h, time 120 min
How it was run: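 Xylene ear swelling in mice. Test compounds 100 mg/kg i.g., naproxen 150 mg/kg i.g., all suspended in 0.5% CMC-Na; vehicle group got CMC-Na alone. 90 min after dosing, 25 ul xylene applied to both surfaces of right ear; left ear unstimulated. Killed 30 min later; 8 mm punches from both ears weighed; swelling taken against left ear weight.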

Mus musculus [2] = assay: Analgesic activity in mouse model of acetic-acid-induced writhing assessed as inhibition of writhing numbers at 70 mg/kg, po pretreated with compound followed by acetic acid challenge and measured after 30 mins relative to control; conditions: 0.5 h
How it was run: (§1)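 Acetic acid writhing in mice. Oral dosing (70 mg/kg test compounds or limonin; 200 mg/kg aspirin); vehicle controls got 0.5% CMC-Na. 30 min later 0.6% acetic acid, 10 ml/kg i.p. Each animal held in its own box and observed for 15 min; writhing and stretching counted; result as percent change from vehicle writhing controls.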

Mus musculus [3] = assay: Analgesic activity in mouse model of acetic-acid-induced writhing assessed as inhibition of writhing numbers at 200 mg/kg, po pretreated with compound followed by acetic acid challenge and measured after 30 mins relative to control; conditions: 0.5 h; how it was run: as §1
Mus musculus [4] = assay: Antiinflammatory activity in ICR mouse model of carrageenan-induced paw edema assessed as paw edema inhibition rate at 22 mg/kg, po pretreated with compound followed by carrageenan challenge and measured after 2 hrs post-treatment by dial thickness gage
How it was run: (§2)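 ICR male mice, 8 per group, randomized, acclimated at least one week, 12 h light/dark, 22 ± 1 °C. Dosed intragastrically at 25, 50 or 100 mg/kg; indomethacin 22 mg/kg i.g. as reference; olive oil as vehicle. 30 min later, 1% fresh carrageenan in saline injected subplantar into right hind paw. Paw thickness read by dial gauge before injection and at 1, 2, 3 and 4 h; percent increase over pre-injection value.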

Mus musculus [5] = assay: Antiinflammatory activity in ICR mouse model of carrageenan-induced paw edema assessed as paw edema inhibition rate at 22 mg/kg, po pretreated with compound followed by carrageenan challenge and measured after 4 hrs post-treatment by dial thickness gage; how it was run: as §2
Mus musculus [6] = assay: Antiinflammatory activity in ICR mouse model of carrageenan-induced paw edema assessed as paw edema inhibition rate at 22 mg/kg, po pretreated with compound followed by carrageenan challenge and measured after 1 hr post-treatment by dial thickness gage; how it was run: as §2
Mus musculus [7] = assay: Antiinflammatory activity in ICR mouse model of carrageenan-induced paw edema assessed as paw edema inhibition rate at 22 mg/kg, po pretreated with compound followed by carrageenan challenge and measured after 3 hrs post-treatment by dial thickness gage; how it was run: as §2

| SMILES | inhibition in vivo at 100 mg/kg (Mus musculus [1]) [%] | inhibition in vivo at 70 mg/kg (Mus musculus [2]) [%] | also measured |
| --- | --- | --- | --- |
| COc1ccc(CCNCCC2OC(C)(C)[C@@H]3CC(=O)[C@@]4(C)C5=CC(=O)O[C@@H](c6ccoc6)[C@]5(C)CC[C@@H]4C23CO)cc1OC (some centres not stated) | 37.9 | 52.6 |  |
| CC1(C)OC(CCNCCc2ccc(F)cc2)C2(CO)[C@H]3CC[C@]4(C)C(=CC(=O)O[C@H]4c4ccoc4)[C@]3(C)C(=O)C[C@@H]12 (some centres not stated) | 30 | 30.1 |  |
| COc1ccc(CNCCC2OC(C)(C)[C@@H]3CC(=O)[C@@]4(C)C5=CC(=O)O[C@@H](c6ccoc6)[C@]5(C)CC[C@@H]4C23CO)cc1 (some centres not stated) | 24.8 | 29.7 |  |
| CC1(C)OC2CCN(Cc3ccc(F)cc3)CC23[C@H]2CC[C@]4(C)C(=CC(=O)O[C@H]4c4ccoc4)[C@]2(C)C(=O)C[C@@H]13 (some centres not stated) | 28 | 40.3 |  |
| CC(=O)Oc1ccccc1C(=O)O [ASPIRIN] |  |  | inhibition in vivo at 200 mg/kg (Mus musculus [3]): 51.5% |
| CC1(C)O[C@H]2CC(=O)OC[C@@]23[C@H]1CC(=O)[C@@]1(C)C2=CC(=O)O[C@@H](c4ccoc4)[C@]2(C)CC[C@@H]13 | 11.2 | 22.6 |  |
| CC1(C)OC(CCNCCc2ccc(F)cc2)C2(CO)[C@H]3CC[C@@]4(C)[C@H](c5ccoc5)OC(=O)[C@H]5O[C@]54[C@]3(C)C(=O)C[C@@H]12 (some centres not stated) | 16.1 | 55.8 |  |
| COc1ccc2c(c1)c(CC(=O)O)c(C)n2C(=O)c1ccc(Cl)cc1 [INDOMETHACIN] |  |  | inhibition in vivo at 22 mg/kg (Mus musculus [4]): 60%; inhibition in vivo at 22 mg/kg (Mus musculus [5]): 64.8%; inhibition in vivo at 22 mg/kg (Mus musculus [6]): 47.5%; inhibition in vivo at 22 mg/kg (Mus musculus [7]): 64.9% |
